Results: ChEMBL document CHEMBL5653631, “A Potent and Selective ULK1 Inhibitor Suppresses Autophagy and Sensitizes Cancer Cells to Nutrient Stress” (iScience, 2018)

What was measured:
[1] = biological target: Insulin receptor (Homo sapiens) (UniProt P06213); experiment: Inhibition of human recombinant INSR at 40 nM related to control ULK1
[2] = biological target: Protein kinase C beta type (Homo sapiens) (UniProt P05771); experiment: Inhibition of human recombinant PKCb at 40 nM related to control ULK1
[3] = biological target: Activin receptor type-2A (Homo sapiens) (UniProt P27037); experiment: Inhibition of human recombinant ACTR2 at 40 nM in presence of ATP by radiometric assay relative to control
[4] = biological target: Protein kinase C gamma type (Homo sapiens) (UniProt P05129); experiment: Inhibition of human recombinant PKCg at 40 nM in presence of ATP by radiometric assay relative to control
[5] = biological target: Epidermal growth factor receptor (Homo sapiens) (UniProt P00533); experiment: Inhibition of human recombinant EGFR at 40 nM in presence of ATP by radiometric assay relative to control
[6] = biological target: Protein-tyrosine kinase 2-beta (Homo sapiens) (UniProt Q14289); experiment: Inhibition of human recombinant PYK2 at 500 nM related to control ULK1
[7] = biological target: Ephrin type-A receptor 4 (Homo sapiens) (UniProt P54764); experiment: Inhibition of human recombinant EphA4 at 500 nM related to control ULK1
[8] = biological target: Tyrosine-protein kinase Yes (Homo sapiens) (UniProt P07947); experiment: Inhibition of human recombinant YES at 500 nM in presence of ATP by radiometric assay relative to control
[9] = biological target: Serine/threonine-protein kinase Nek7 (Homo sapiens) (UniProt Q8TDX7); experiment: Inhibition of human recombinant NEK7 at 15 nM related to control ULK1
[10] = biological target: Protein kinase C gamma type (Homo sapiens) (UniProt P05129); experiment: Inhibition of human recombinant PKCg at 15 nM related to control ULK1
[11] = biological target: Activin receptor type-1-like (Homo sapiens) (UniProt P37023); experiment: Inhibition of human recombinant ALK1 at 15 nM in presence of ATP by radiometric assay relative to control
In short: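 Panel of 327 recombinant human kinases, each assayed in vitro by radiometric activity assay in duplicate at a single inhibitor concentration per compound, chosen with reference to its ULK1 inhibition. Activity remaining was expressed as percent of vehicle control, and percent inhibition was calculated as 100 minus percent activity remaining.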

[12] = biological target: T1, Mitogen-activated protein kinase kinase kinase 2 (Homo sapiens) (UniProt Q9Y2U5); experiment: Inhibition of human recombinant MAP3K2 at 15 nM related to control ULK1
T1 sequence (whole entry): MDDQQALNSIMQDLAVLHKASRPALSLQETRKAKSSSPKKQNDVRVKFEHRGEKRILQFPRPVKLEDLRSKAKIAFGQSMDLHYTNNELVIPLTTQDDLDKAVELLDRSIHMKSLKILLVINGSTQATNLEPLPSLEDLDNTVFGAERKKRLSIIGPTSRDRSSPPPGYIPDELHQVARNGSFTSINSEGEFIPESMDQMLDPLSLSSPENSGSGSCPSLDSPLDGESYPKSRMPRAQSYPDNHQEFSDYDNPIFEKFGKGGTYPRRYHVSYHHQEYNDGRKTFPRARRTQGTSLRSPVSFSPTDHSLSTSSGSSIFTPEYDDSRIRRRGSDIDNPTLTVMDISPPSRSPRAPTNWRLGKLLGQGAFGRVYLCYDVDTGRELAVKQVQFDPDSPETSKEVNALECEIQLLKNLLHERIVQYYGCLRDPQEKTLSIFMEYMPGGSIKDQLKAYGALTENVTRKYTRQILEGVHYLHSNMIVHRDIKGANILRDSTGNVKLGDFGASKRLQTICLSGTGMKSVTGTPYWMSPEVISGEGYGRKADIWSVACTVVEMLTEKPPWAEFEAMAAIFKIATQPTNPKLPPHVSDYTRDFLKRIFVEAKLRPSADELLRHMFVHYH

[13] = biological target: T2, Bone morphogenetic protein receptor type-2 (Homo sapiens) (UniProt Q13873); experiment: Inhibition of human recombinant BMPR2 at 15 nM in presence of ATP by radiometric assay relative to control
T2 sequence (whole entry): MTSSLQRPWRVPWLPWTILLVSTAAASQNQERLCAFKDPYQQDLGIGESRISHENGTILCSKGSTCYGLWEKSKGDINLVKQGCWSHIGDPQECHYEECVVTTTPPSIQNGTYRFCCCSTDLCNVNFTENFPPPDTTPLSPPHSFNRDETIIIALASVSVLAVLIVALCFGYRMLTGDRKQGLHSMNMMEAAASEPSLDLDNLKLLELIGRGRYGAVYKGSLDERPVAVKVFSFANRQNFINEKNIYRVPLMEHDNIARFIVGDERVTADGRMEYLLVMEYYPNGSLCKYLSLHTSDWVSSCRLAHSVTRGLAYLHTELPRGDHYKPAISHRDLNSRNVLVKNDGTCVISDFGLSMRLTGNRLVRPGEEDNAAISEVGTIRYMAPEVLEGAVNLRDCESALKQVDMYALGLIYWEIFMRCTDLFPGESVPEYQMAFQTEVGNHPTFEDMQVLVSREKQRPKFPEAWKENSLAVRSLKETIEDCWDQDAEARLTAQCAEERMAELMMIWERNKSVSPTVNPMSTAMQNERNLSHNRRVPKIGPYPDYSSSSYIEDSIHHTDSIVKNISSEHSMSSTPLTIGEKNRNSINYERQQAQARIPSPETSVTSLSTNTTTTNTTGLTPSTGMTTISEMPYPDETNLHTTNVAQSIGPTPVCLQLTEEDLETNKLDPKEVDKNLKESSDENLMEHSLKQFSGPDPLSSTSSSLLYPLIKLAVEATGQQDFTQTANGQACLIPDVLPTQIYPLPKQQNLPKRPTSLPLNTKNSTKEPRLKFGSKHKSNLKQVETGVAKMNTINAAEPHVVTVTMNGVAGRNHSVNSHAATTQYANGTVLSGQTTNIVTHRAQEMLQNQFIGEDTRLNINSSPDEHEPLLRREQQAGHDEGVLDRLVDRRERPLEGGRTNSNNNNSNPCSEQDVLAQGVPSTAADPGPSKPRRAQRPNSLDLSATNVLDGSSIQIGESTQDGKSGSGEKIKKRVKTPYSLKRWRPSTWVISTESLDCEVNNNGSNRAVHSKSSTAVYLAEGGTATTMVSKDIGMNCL
In short: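 Part of a radiometric in vitro activity panel of 327 recombinant human kinases. Each kinase was tested in duplicate at one inhibitor concentration. Activity remaining was expressed as a percentage of the vehicle control, and percent inhibition was taken as 100 minus that value.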

[14] = biological target: Protein-tyrosine kinase 2-beta (Homo sapiens) (UniProt Q14289); experiment: Inhibition of human recombinant PYK2 at 15 nM in presence of ATP by radiometric assay relative to control
[15] = biological target: Interleukin-1 receptor-associated kinase 1 (Homo sapiens) (UniProt P51617); experiment: Inhibition of human recombinant IRAK1 at 15 nM related to control ULK1

O=C(N[C@@H](C1CC1)C(F)(F)F)c1cc(-c2cnn3cc(-c4ccc(F)cc4)cnc23)cs1 was tested. Which fold change (FC) [1] did it give?
Its fold change (FC) is 0.

What about the fold change (FC) [2] of the same compound?
The fold change (FC) was 0.04.

And the inhibition [3]?
Its inhibition is 1%.

And the inhibition [4]?
Its inhibition is 0%.

What about the inhibition [5] of the same compound?
Its inhibition is 0%.

Which results are given for CNC(=O)c1ccccc1Oc1nc(Nc2cc(OC)c(OC)c(OC)c2)ncc1Br?
fold change (FC) [6]: 0.72; fold change (FC) [7]: 0.2; inhibition [8]: 66%

With CC(C)[C@H](NC(=O)c1cc(-c2cnn3cc(-c4ccc(OCCN5CCCCC5)cc4)cnc23)cs1)C(F)(F)F as the compound, how does the fold change (FC) [9] read?
Its fold change (FC) is 0.

And the fold change (FC) [10]?
The fold change (FC) was 0.

What about the inhibition [11] of the same compound?
The inhibition was 7%.

And the fold change (FC) [12]?
The fold change (FC) was 0.03.

What about the inhibition [13] of the same compound?
The inhibition was 5%.

And the inhibition [14]?
The inhibition was 0%.

And the fold change (FC) [15]?
Its fold change (FC) is 0.41.
